# Published values pooled from the literature.
# Compare with care: the assays were run in different laboratories.
# Target: Inhibitor of nuclear factor kappa-B kinase subunit alpha (CHUK, Homo sapiens, UniProt O15111)
# Sequence (O15111 1-745, as in one of the studies): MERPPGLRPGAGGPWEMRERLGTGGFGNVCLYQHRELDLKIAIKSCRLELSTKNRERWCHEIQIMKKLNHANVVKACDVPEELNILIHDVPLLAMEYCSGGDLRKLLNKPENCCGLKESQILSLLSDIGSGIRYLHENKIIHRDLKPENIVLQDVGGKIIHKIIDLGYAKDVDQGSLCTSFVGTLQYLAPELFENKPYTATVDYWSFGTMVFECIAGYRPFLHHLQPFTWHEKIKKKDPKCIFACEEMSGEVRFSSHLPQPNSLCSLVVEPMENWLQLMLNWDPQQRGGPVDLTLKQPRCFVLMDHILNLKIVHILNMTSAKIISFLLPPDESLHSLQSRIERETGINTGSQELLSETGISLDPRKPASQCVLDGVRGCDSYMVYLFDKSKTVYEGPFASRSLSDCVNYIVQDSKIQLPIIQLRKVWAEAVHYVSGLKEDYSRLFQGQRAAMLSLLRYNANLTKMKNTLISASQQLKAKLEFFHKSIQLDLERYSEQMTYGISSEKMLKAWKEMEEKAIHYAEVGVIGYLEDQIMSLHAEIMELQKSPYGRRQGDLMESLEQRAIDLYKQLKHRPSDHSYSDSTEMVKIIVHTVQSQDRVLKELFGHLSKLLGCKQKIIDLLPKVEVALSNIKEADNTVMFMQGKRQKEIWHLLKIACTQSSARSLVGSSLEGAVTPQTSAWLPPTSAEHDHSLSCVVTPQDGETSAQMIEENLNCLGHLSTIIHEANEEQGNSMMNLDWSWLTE
SMILES,read-out,method,tested at,remaining binding [%]
COc1ccnn2ncc(-c3ccnc(N(C)C)n3)c12,binding,,1 µM,71
O=C(c1ccc(Nc2ncc(Cl)c(-c3cc4ccccc4s3)n2)cc1)N1CCC(N2CCCC2)CC1,binding,competition with immobilised ligand,1 µM,0.8
Cn1cc(Cl)c2c(Oc3c(F)cc(Nc4cc(Cl)nc(N)n4)cc3F)ccnc21,cell-free assay,competition with immobilised ligand,0.1 µM,85
Cc1cnc(Nc2ccc(C(=O)N3CCC(N4CCCC4)CC3)cc2)nc1-c1cc2ccccc2s1,binding,competition with immobilised ligand,1 µM,1.3
c1cnn2ncc(-c3ccnc(N4CCC45COC5)n3)c2c1,binding,,1 µM,35
COc1ncc2cc3ccccc3nc2c1C#N,cell-free assay,competition with immobilised ligand,5 µM,98
N[C@@H]1CCN(c2nccc(-c3cnn4ncccc34)n2)C1,binding,,1 µM,100
C[C@@]1(Cc2ccc(C#N)cc2)C(=O)N(c2cc(Cl)cc(Cl)c2)c2ncc(C(=O)NC3(c4nc(C5CCC5)no4)CC3)n21,cell-free assay,competition with immobilised ligand,1 µM,100
COc1cnc(Nc2cccc(S(N)(=O)=O)c2)nc1N1CCN(c2ccccc2)C(=O)C1,binding,competition with immobilised ligand,1 µM,91
O=C(Nc1ccc(Oc2ccc(F)cc2)cc1)N1CCc2ncccc2[C@H]1c1ccc(F)cc1,cell-free assay,competition with immobilised ligand,1 µM,100
O=C(NCC1CCOCC1)c1n[nH]cc1NC(=O)c1c(F)cccc1F,binding,competition with immobilised ligand,1 µM,86
CN(C)c1ncc(F)c(-c2cnn3ncccc23)n1,binding,,1 µM,70
C[C@@H](c1cccc(C#N)c1)n1cc(Cl)cc(C(N)=O)c1=N,cell-free assay,competition with immobilised ligand,1 µM,100
F[C@@H]1CCN(c2nccc(-c3cnn4ncccc34)n2)C1,binding,,1 µM,100
C[C@@H]1CN(c2ccc3ncc(-c4ccc5[nH]nc(C6CC6)c5c4)n3n2)C[C@H](C)O1,binding,competition with immobilised ligand,50 nM,86
COc1ccc2cc(OCC3(C(=O)O)CN(C(=O)c4ccc(F)cc4)C3)ccc2c1,cell-free assay,competition with immobilised ligand,1 µM,100
C[C@@H]1CCN(c2nccc(-c3cnn4ncccc34)n2)C1,binding,,1 µM,81
Cc1nccc(COC(=O)N2C[C@@H]3[C@@H](CNC(=O)c4ccc5[nH]nnc5c4)[C@@H]3C2)n1,cell-free assay,competition with immobilised ligand,1 µM,100
CCN1CCN(Cc2ccc(C(=O)Nc3ccc(C)c(Oc4ccc5c(c4)CC(=O)N5)c3)cc2C(F)(F)F)CC1,binding,competition with immobilised ligand,1 µM,74
CNC(=O)[C@@H]1CC[C@@H](n2c(-c3ccc4cnccc4c3)nc3ccc(C(=O)NCc4cccc(C(N)=O)c4)cc32)C1,binding,competition with immobilised ligand,1 µM,100
CS(=O)(=O)c1cc(C2(NC(=O)c3cncc4c3cnn4-c3ccc(F)cc3)CC2)ccn1,cell-free assay,competition with immobilised ligand,1 µM,100
CN(c1nccc(-c2cnn3ncccc23)n1)C1CC1,binding,,1 µM,100
O=C(NCCCN1CCOCC1)c1ccc(Nc2ncc(Cl)c(-c3ccc(Cl)s3)n2)cc1,binding,competition with immobilised ligand,1 µM,51
CC1=C(C#N)C(c2ccc3c(c2)c(NC(=O)c2ccccc2C)nn3C)C(C#N)=C(C)N1,cell-free assay,competition with immobilised ligand,1 µM,77
N#Cc1ccccc1CSc1nnc2c(n1)[nH]c1ccccc12,binding,competition with immobilised ligand,10 µM,100
